Results pooled from the literature.
Target: Serine/threonine-protein kinase ICK (CILK1, Homo sapiens, UniProt Q9UPZ9)
Sequence (Q9UPZ9 1-632, as in one of the studies): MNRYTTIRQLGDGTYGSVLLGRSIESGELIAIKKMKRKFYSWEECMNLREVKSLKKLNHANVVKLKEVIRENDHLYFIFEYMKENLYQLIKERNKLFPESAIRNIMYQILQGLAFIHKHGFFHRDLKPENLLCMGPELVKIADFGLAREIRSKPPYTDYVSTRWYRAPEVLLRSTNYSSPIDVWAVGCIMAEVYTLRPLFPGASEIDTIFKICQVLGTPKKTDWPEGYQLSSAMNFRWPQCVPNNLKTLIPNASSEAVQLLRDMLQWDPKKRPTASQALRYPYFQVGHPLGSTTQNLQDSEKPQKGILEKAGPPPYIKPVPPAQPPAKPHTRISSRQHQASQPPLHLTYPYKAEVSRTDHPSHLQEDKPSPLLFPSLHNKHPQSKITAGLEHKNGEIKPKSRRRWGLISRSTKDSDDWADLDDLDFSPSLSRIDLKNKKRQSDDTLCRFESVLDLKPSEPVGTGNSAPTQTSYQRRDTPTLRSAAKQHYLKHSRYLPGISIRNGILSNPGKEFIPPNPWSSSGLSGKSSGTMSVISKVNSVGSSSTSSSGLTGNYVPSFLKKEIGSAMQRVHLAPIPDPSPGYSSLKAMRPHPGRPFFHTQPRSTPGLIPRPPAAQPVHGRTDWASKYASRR

SMILES	effect on	method	concentration	remaining binding [%]
c1cncc(-c2cccc(Nc3nccc(NC4CCCCC4)n3)c2)c1	binding	competition with immobilised ligand	10 µM	50
CC1CCCN1c1nccc(-c2cnn3ncccc23)n1 (stereo not drawn)	binding		1 µM	100
O=C(c1ccc(Nc2ncc(Cl)c(-c3cc4ccccc4s3)n2)cc1)N1CCC(N2CCCC2)CC1	binding	competition with immobilised ligand	1 µM	57
COc1cnc(Nc2cccc(S(N)(=O)=O)c2)nc1N1CCN(c2ccccc2)CC1	binding	competition with immobilised ligand	1 µM	72
Cc1cnn2ncc(-c3ccnc(N(C)C)n3)c2c1	binding		1 µM	82
CNCc1ccccc1-c1csc([C@H](C)Nc2nc(C)nc3cc(OC)c(OC)cc23)c1	cell-free assay	competition with immobilised ligand	1 µM	86
O=C(NCCCN1CCOCC1)c1ccc(Nc2nccc(-c3cc4ccccc4s3)n2)cc1	binding	competition with immobilised ligand	1 µM	64
CNC(=O)Nc1ccc2c(c1)[C@@]1(CC2)OC(=O)N(CC(=O)N(Cc2ccc(F)cc2)[C@@H](C)C(F)(F)F)C1=O	binding	competition with immobilised ligand	1 µM	67
O=C(NCC1CCOCC1)c1n[nH]cc1NC(=O)c1c(F)cccc1F	binding	competition with immobilised ligand	1 µM	5.7
N[C@H]1CCN(c2nccc(-c3cnn4ncccc34)n2)C1	binding		1 µM	100
O=C(Nc1cccnn1)N1CCC(=Cc2cccc(Oc3ccc(C(F)(F)F)cn3)c2)CC1	cell-free assay	competition with immobilised ligand	1 µM	91
CN(c1nccc(-c2cnn3ncccc23)n1)C1CC1	binding		1 µM	100
COc1cnc(Nc2cccc(S(N)(=O)=O)c2)nc1N1CCN(c2ccccc2)C(=O)C1	binding	competition with immobilised ligand	1 µM	75
Cc1cnc(Nc2ccc(C(=O)N3CCC(N4CCCC4)CC3)cc2)nc1-c1cc2ccccc2s1	binding	competition with immobilised ligand	1 µM	64
COc1ncc2cc3ccccc3nc2c1C#N	binding	competition with immobilised ligand	5 µM	90
COc1cccc(CNC(=O)c2nc3scc(COCc4ccc(C(=O)O)cc4)c3c(=O)[nH]2)c1	cell-free assay	competition with immobilised ligand	1 µM	66.1
C=CC(=O)N1CCC(C(=O)NCC(=O)N2CCN(c3nc(-c4cnc(N)nc4C(F)F)nc(N4CCOCC4)n3)CC2)CC1	binding	competition with immobilised ligand	1 µM	95
c1cnn2ncc(-c3ccnc(N4CCC45COC5)n3)c2c1	binding		1 µM	69
CCOCCn1cc(C(=O)Nc2ccc(-n3nc(-c4cccnc4)cc3C(F)(F)F)cn2)ccc1=O	cell-free assay	competition with immobilised ligand	1 µM	99
C[C@H]1CCN(c2nccc(-c3cnn4ncccc34)n2)C1	binding		1 µM	64
CN(C)C(=O)Cn1cc(-c2nc([C@@](C)(c3ccc(-c4cnc(N)nc4)cc3)C3CC3)no2)cn1	binding	competition with immobilised ligand	1 µM	100
